{"source": "ChEMBL document CHEMBL3856250", "about": "“Discovery of 6-Fluoro-5-(R)-(3-(S)-(8-fluoro-1-methyl-2,4-dioxo-1,2-dihydroquinazolin-3(4H)-yl)-2-methylphenyl)-2-(S)-(2-hydroxypropan-2-yl)-2,3,4,9-tetrahydro-1H-carbazole-8-carboxamide (BMS-986142): A Reversible Inhibitor of Bruton's Tyrosine Kinase (BTK) Conformationally Constrained by Two …” (J Med Chem, 2016)", "key": {"[1]": {"biological_target": "Voltage-gated inwardly rectifying potassium channel KCNH2 (Homo sapiens, UniProt Q12809)", "sequence (Q12809 whole entry)": "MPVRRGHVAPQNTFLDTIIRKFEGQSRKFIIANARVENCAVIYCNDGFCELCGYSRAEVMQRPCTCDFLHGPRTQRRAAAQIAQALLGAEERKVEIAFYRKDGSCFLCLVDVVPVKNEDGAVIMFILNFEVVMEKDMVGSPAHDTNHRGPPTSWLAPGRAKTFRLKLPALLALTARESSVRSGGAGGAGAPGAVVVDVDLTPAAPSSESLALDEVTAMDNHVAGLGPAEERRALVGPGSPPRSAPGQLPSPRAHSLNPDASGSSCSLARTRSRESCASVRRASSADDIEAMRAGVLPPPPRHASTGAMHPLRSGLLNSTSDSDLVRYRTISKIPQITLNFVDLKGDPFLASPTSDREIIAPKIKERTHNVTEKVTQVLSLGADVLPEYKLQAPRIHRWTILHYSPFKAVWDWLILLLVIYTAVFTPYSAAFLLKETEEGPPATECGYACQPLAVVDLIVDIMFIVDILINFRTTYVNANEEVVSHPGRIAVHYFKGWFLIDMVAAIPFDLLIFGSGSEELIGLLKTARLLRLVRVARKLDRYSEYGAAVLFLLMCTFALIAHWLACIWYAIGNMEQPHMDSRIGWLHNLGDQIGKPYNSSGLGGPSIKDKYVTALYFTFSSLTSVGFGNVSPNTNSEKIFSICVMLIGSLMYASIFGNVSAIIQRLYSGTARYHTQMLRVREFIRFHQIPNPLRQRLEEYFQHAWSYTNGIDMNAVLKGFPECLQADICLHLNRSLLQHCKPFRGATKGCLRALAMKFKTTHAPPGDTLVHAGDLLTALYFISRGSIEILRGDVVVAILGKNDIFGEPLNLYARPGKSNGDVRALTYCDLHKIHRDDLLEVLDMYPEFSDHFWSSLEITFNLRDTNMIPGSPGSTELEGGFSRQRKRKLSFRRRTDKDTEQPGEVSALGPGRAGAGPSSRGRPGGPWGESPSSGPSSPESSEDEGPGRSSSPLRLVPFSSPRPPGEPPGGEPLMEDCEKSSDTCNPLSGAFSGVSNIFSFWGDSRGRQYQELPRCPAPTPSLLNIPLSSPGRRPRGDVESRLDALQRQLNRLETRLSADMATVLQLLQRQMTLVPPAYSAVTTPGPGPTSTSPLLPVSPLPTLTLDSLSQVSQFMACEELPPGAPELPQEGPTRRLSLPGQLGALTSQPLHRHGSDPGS", "assay": "Inhibition of human ERG by patch clamp assay"}, "[2]": {"assay": "Cmax in mouse at 10 mg/kg, iv or po", "format": "ADME, organism-based", "conditions": "in vivo"}, "[3]": {"assay": "Bioavailability in mouse at 10 mg/kg", "format": "ADME, organism-based", "conditions": "in vivo"}, "[4]": {"biological_target": "T1, Tyrosine-protein kinase BTK (Homo sapiens, UniProt Q06187)", "T1 sequence (Q06187 whole entry)": "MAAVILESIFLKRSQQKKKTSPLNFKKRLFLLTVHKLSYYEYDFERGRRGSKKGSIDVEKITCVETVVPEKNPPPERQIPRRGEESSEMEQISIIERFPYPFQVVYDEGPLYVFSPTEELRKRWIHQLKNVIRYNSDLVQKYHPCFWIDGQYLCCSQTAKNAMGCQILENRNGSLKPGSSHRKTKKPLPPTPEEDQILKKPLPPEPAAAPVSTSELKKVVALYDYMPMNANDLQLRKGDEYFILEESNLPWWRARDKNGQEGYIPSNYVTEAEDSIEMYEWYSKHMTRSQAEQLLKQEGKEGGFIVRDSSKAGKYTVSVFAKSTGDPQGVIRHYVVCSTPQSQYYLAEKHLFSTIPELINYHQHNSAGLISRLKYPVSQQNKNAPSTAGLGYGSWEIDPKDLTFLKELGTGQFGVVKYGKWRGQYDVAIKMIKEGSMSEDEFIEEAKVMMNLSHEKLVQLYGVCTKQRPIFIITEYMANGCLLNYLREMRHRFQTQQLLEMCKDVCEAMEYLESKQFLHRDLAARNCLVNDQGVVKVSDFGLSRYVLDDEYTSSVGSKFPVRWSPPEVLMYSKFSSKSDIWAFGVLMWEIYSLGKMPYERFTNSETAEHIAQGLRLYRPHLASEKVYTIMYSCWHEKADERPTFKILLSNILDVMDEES", "assay": "Inhibition of BTK in human peripheral B cells assessed as suppression of BCR/anti-IgM/IgG-stimulated CD86 surface expression", "format": "cell-based"}, "[5]": {"biological_target": "T1, Tyrosine-protein kinase BTK", "assay": "Inhibition of BTK in human peripheral B cells assessed as suppression of CD40/CD40L-stimulated CD69 surface expression", "format": "cell-based"}, "[6]": {"biological_target": "Tyrosine-protein kinase BTK (Mus musculus, UniProt P35991)", "sequence (P35991 whole entry)": "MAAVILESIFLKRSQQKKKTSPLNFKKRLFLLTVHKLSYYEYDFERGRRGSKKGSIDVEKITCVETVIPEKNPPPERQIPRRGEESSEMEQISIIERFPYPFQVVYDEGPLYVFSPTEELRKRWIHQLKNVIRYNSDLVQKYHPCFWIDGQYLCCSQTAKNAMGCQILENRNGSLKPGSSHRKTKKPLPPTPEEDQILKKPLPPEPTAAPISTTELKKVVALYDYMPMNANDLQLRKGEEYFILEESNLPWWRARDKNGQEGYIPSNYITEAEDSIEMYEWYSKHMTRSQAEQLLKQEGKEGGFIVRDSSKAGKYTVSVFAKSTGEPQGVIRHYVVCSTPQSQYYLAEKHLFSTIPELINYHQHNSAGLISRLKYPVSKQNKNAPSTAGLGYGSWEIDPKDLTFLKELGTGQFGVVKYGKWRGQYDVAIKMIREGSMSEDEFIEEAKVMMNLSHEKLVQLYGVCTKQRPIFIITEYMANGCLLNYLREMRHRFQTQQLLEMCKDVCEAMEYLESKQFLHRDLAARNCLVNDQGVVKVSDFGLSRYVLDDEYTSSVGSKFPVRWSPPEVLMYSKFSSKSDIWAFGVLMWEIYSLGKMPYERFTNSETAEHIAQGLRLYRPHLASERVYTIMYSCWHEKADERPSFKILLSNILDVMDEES", "assay": "Inhibition of BTK in mouse whole blood assessed as suppression of BCR/anti-IgM/IgG-stimulated CD69 surface expression after 18 hrs with agitation by FITC-staining based FACS analysis", "format": "tissue-based", "in_short": "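Mouse whole blood was incubated with compound and stimulated with F(ab′)2 goat anti-mouse IgG+IgM (100 μg/mL) in the same way as the human assay (18 h, 37 °C, agitation). B cells were gated by APC anti-CD19, and CD69 was quantified as FITC MFI by FACS.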"}, "[7]": {"assay": "Protein binding in rat plasma", "format": "ADME, cell-free", "conditions": "read-out: PPB (converted)"}, "[8]": {"assay": "Protein binding in monkey plasma", "format": "ADME, cell-free, Macaca mulatta", "conditions": "rhesus monkey, read-out: PPB (converted)"}, "[9]": {"biological_target": "T2, Cytochrome P450 1A2 (Homo sapiens, UniProt P05177)", "T2 sequence (P05177 whole entry)": "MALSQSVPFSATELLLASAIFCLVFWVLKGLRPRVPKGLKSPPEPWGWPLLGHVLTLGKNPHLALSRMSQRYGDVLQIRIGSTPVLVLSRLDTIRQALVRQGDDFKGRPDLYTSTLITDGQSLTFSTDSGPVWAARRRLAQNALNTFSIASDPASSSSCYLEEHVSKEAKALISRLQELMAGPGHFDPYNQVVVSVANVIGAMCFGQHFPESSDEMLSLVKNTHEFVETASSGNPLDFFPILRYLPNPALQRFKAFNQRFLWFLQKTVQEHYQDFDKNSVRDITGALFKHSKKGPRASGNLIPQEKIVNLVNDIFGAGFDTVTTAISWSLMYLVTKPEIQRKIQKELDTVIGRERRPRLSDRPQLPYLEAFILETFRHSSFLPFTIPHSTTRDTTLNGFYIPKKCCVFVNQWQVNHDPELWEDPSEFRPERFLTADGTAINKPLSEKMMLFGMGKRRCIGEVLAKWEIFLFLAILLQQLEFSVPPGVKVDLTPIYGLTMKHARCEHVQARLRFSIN", "assay": "Inhibition of CYP1A2 (unknown origin)", "format": "ADME"}, "[10]": {"biological_target": "T3, Cytochrome P450 2B6 (Homo sapiens, UniProt P20813)", "T3 sequence (P20813 whole entry)": "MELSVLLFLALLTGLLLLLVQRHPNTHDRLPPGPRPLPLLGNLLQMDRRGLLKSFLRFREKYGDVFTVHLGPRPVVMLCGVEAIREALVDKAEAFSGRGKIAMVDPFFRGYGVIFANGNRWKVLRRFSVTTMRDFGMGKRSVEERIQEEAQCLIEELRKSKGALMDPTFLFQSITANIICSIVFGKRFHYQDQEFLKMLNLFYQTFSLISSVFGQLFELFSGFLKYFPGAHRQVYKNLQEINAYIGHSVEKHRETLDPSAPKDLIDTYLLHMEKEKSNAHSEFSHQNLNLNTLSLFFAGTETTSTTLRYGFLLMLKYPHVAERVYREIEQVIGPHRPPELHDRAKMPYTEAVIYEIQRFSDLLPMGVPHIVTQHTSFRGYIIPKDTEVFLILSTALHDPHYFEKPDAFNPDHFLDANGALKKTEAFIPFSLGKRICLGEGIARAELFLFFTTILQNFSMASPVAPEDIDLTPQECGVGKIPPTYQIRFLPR", "assay": "Inhibition of CYP2B6 (unknown origin)", "format": "ADME"}, "[11]": {"assay": "Permeability of the compound at pH 5.5 by PAMPA assay", "format": "ADME", "conditions": "read-out: permeability"}, "[12]": {"assay": "Aqueous solubility of the compound", "format": "physicochemical", "conditions": "aqueous medium"}, "[13]": {"assay": "Distribution coefficient, log D of the compound at pH 7.0 by HPLC method", "format": "physicochemical", "conditions": "octanol/water"}, "[14]": {"biological_target": "Proto-oncogene tyrosine-protein kinase Src (Homo sapiens, UniProt P12931)", "sequence (P12931 2-536 limits assumed)": "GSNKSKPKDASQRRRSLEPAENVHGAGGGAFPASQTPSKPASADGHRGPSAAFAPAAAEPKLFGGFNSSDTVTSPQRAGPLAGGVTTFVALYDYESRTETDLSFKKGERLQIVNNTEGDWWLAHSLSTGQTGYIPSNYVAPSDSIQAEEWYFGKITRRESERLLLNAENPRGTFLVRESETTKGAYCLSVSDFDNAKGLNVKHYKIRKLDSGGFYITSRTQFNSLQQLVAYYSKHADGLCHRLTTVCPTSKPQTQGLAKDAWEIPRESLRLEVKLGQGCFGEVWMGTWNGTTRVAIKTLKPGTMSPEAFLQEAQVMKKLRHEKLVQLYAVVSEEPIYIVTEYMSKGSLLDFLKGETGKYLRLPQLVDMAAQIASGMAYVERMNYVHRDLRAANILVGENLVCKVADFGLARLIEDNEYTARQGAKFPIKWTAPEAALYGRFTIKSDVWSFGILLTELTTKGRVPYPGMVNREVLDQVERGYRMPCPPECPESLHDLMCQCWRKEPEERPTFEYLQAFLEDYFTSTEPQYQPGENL", "assay": "Inhibition of SRC (unknown origin)"}, "[15]": {"assay": "Cmax in mouse at 6 mg/kg, po", "format": "ADME, organism-based", "parameters": "dose 6 mg/kg, route oral", "conditions": "in vivo"}, "[16]": {"assay": "Tmax in mouse at 6 mg/kg, po", "format": "ADME, organism-based", "conditions": "in vivo"}, "[17]": {"assay": "MRT in mouse at 3 mg/kg, iv", "format": "ADME, organism-based", "conditions": "in vivo"}, "[18]": {"assay": "Oral bioavailability in mouse at 3 mg/kg", "format": "ADME, organism-based", "conditions": "in vivo"}, "[19]": {"assay": "Cmax in rat at 5 mg/kg, po", "format": "ADME, organism-based", "parameters": "dose 5 mg/kg, route oral", "conditions": "in vivo"}, "[20]": {"assay": "MRT in rat at 2 mg/kg, iv", "format": "ADME, organism-based", "conditions": "in vivo"}, "[21]": {"assay": "Volume of distribution at steady state in rat at 2 mg/kg, iv", "format": "ADME, organism-based", "conditions": "in vivo, read-out: Vdss"}, "[22]": {"assay": "Tmax in cynomolgus monkey at 4 mg/kg, po", "format": "ADME, organism-based, Macaca fascicularis", "conditions": "in vivo"}, "[23]": {"assay": "AUC in cynomolgus monkey at 4 mg/kg, po", "format": "ADME, organism-based, Macaca fascicularis", "conditions": "in vivo"}, "[24]": {"assay": "Clearance in cynomolgus monkey at 2 mg/kg, iv", "format": "ADME, organism-based, Macaca fascicularis", "conditions": "in vivo"}, "[25]": {"assay": "Volume of distribution at steady state in cynomolgus monkey at 2 mg/kg, iv", "format": "ADME, organism-based, Macaca fascicularis", "conditions": "in vivo, read-out: Vdss"}, "[26]": {"assay": "Oral bioavailability in cynomolgus monkey at 4 mg/kg", "format": "ADME, organism-based, Macaca fascicularis", "conditions": "in vivo"}, "[27]": {"assay": "Cmax in dog at 2 mg/kg, po", "format": "ADME, organism-based, Canis lupus familiaris", "parameters": "dose 2 mg/kg, route oral", "conditions": "in vivo"}, "[28]": {"assay": "Tmax in dog at 2 mg/kg, po", "format": "ADME, organism-based, Canis lupus familiaris", "conditions": "in vivo"}, "[29]": {"assay": "Half life in dog at 1 mg/kg, iv", "format": "ADME, organism-based, Canis lupus familiaris", "conditions": "in vivo"}, "[30]": {"assay": "MRT in dog at 1 mg/kg, iv", "format": "ADME, organism-based, Canis lupus familiaris", "conditions": "in vivo"}, "[31]": {"assay": "Volume of distribution at steady state in dog at 1 mg/kg, iv", "format": "ADME, organism-based, Canis lupus familiaris", "conditions": "in vivo, read-out: Vdss"}, "[32]": {"assay": "Drug metabolism in po dosed rat plasma assessed as isomerization of atropisomeric center after 24 hrs", "format": "ADME, organism-based", "conditions": "read-out: Drug metabolism"}, "[33]": {"tested_on": "Mus musculus", "assay": "Antiathritis activity in anticollagen antibody-induced arthritis BALB/c mouse model assessed as reduction in LPS-induced paw swelling at 5 mg/kg, po qd followed by LPS addition on day 3 measured after 11 days relative to control", "format": "functional", "parameters": "scale not given: the % may be the effect or the level left"}}, "note": "pIC50: −log10 of the molar value.", "data": [{"smiles": "Cc1c(-c2c(F)cc(C(N)=O)c3[nH]c4c(c23)CC[C@H](C(C)(C)O)C4)cccc1-n1c(=O)c2cccc(F)c2n(C)c1=O", "note": "(atropisomer R) [BMS-986142]", "values": [{"measurement": "pIC50", "setting": "[1]", "value": 5.26}, {"measurement": "Cmax", "setting": "[2]", "value": 4.9, "unit": "µM"}, {"measurement": "bioavailability", "setting": "[3]", "value": "< 4", "unit": "%"}, {"measurement": "pIC50", "setting": "[4]", "value": 8.40}, {"measurement": "pIC50", "setting": "[5]", "value": "< 5.00"}, {"measurement": "pIC50", "setting": "[6]", "value": 6.85}, {"measurement": "fraction unbound", "setting": "[7]", "value": 0.017}, {"measurement": "fraction unbound", "setting": "[8]", "value": 0.012}, {"measurement": "pIC50", "setting": "[9]", "value": "< 4.40"}, {"measurement": "pIC50", "setting": "[10]", "value": "< 4.40"}, {"measurement": "Papp", "setting": "[11]", "value": 673, "unit": "nm/s"}, {"measurement": "solubility", "setting": "[12]", "value": "< 4", "unit": "µg/mL"}, {"measurement": "logD", "setting": "[13]", "value": 4.06}, {"measurement": "pIC50", "setting": "[14]", "value": 5.96}, {"measurement": "Cmax", "setting": "[15]", "value": 4.9, "unit": "µM"}, {"measurement": "Tmax", "setting": "[16]", "value": 1, "unit": "h"}, {"measurement": "MRT", "setting": "[17]", "value": 4.8, "unit": "h"}, {"measurement": "bioavailability", "setting": "[18]", "value": 93, "unit": "%"}, {"measurement": "Cmax", "setting": "[19]", "value": 2.3, "unit": "µM"}, {"measurement": "MRT", "setting": "[20]", "value": 5.1, "unit": "h"}, {"measurement": "Vd", "setting": "[21]", "value": 1.3, "unit": "L/kg"}, {"measurement": "Tmax", "setting": "[22]", "value": 3.7, "unit": "h"}, {"measurement": "AUC", "setting": "[23]", "value": 5, "unit": "µM·h"}, {"measurement": "clearance", "setting": "[24]", "value": 0.6, "unit": "L/h/kg"}, {"measurement": "Vd", "setting": "[25]", "value": 3, "unit": "L/kg"}, {"measurement": "bioavailability", "setting": "[26]", "value": 33, "unit": "%"}, {"measurement": "Cmax", "setting": "[27]", "value": 1.2, "unit": "µM"}, {"measurement": "Tmax", "setting": "[28]", "value": 3, "unit": "h"}, {"measurement": "half-life", "setting": "[29]", "value": 13, "unit": "h"}, {"measurement": "MRT", "setting": "[30]", "value": 18, "unit": "h"}, {"measurement": "Vd", "setting": "[31]", "value": 3.4, "unit": "L/kg"}, {"measurement": "metabolised at 24 h", "setting": "[32]", "value": "< 2", "unit": "%"}, {"measurement": "Activity", "setting": "[33]", "value": 72, "unit": "%"}]}]}
